This note sets out measurements from ChEMBL document CHEMBL2157903, “2-Arylbenzofuran-based molecules as multipotent Alzheimer's disease modifying agents” (Eur J Med Chem, 2012).

pEC50, pIC50, pKi: −log10 of the molar value. Activity calls are given as the source filed them. The rule behind the calls is not given here.

Data set [1] concerns SH-SY5Y. The data set can be described thus: Neuroprotective activity in human SH-SY5Y cells assessed as inhibition of amyloid beta (25 to 35)-induced cytotoxicity at 30 uM after 3 hrs by MTT assay. In kind it is functional. A digest of the protocol: (§1)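 SH-SY5Y cells in DMEM with 10% FBS were seeded at 3 × 10⁴/well for 24 h. They were exposed for 3 h at 37 °C to HFIP-pretreated unaggregated Aβ25-35 with or without compound (1–30 range). Viability was read by MTT (5 mg/mL, 2 h; isopropanol; 570/690 nm) as % of untreated control. Percentage protection is given at the highest concentration. Mean ± SD of at least two experiments.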
(In general: Tetrazolium dyes change colour on reduction, which living cells bring about.)

Data set [2] addresses Amyloid-beta precursor protein (Homo sapiens) (UniProt P05067). The data set can be described thus: Inhibition of amyloid beta (25 to 35) binding to plasma membrane surface of human Sh-SY5Y cells at 30 uM after 30 mins by congo red-based spectrophotometry. In kind it is cell-based. A digest of the protocol: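 SH-SY5Y cells were seeded at 5 × 10³/well for 24 h, then given fresh medium with Aβ25-35 and compound for 10, 20 and 30 min. After two PBS washes, bound peptide was stained with Congo red in PBS for 20 min. Absorbance was read at 540 nm and expressed as % of untreated cells.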

Data set [3] concerns the target T1, Acetylcholinesterase (Homo sapiens, UniProt P22303). Nature of the data set: Inhibition of human recombinant AChE using acetylthiocholine iodide as substrate preincubated for 20 mins prior to substrate addition by Ellman's method. Particulars: for pIC50: read-out: IC50. A digest of the protocol: (§2)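 Ellman method with acetylthiocholine iodide (AChE) or butyrylthiocholine iodide (BuChE) as substrate. Enzyme and inhibitor preincubated 20 min at 37 °C before substrate addition. Blanks without enzyme corrected for non-enzymatic hydrolysis. Five inhibitor concentrations giving 20-80% inhibition. IC50 from linear regression of % inhibition vs log final concentration. Mean of two or three independent measurements, each in triplicate.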

The test system of data set [4] is SH-SY5Y. Nature of the data set: Neuroprotective activity in human SH-SY5Y cells assessed as inhibition of amyloid beta (25 to 35)-induced cytotoxicity after 3 hrs by MTT assay. In kind it is functional, cell-based. A digest of the protocol:
as §1

Data set [5] relates to SH-SY5Y. The data set can be described thus: Neuroprotective effect in human SH-SY5Y cells assessed as inhibition of amyloid beta (25 to 35)-induced ROS production at 30 uM after 3 hrs by DHE-based fluorimetric analysis. In kind it is functional, cell-based. Summed up: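 SH-SY5Y cells were seeded at 1 × 10⁴/well on culture slides for 24 h and treated with Aβ25-35 with or without compound for 3 h. ROS was measured with DHE loaded for 15 min in the dark, then 1 h in serum-free DMEM at 37 °C. Fluorescence microscopy covered four random fields of 50–100 cells each, scored as densitometry per cell versus untreated cells. Mean ± SD of three experiments.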

The next data set addresses Cholinesterase (Homo sapiens, UniProt P06276). Nature of the data set: Inhibition of human serum BuChE using butyrylthiocholine iodide as substrate preincubated for 20 mins prior to substrate addition by Ellman's method. A digest of the protocol: as §2
For orientation: Ellman's reagent forms a yellow product with free thiols.

Data set [6] is described as follows: Inhibition of amyloid beta (25 to 35) fibril formation at 10 uM incubated up to 6 hrs by UV-Vis spectrophotometric analysis. A digest of the protocol:
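Aβ25-35 at 100 μM final, in 10 mM phosphate buffer pH 7.2, sonicated 1 min on addition. Compound added in MeOH at 10 μM final, with curcumin reference alongside. Polymerization followed by UV-vis at 190-380 nm over 0-6 h. Spectra of compound alone were subtracted. At least three independent runs.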

Data set [7] addresses T2, Cannabinoid receptor 2 (Homo sapiens, UniProt P34972). The data set can be described thus: Displacement of [3H]CP-55940 from human recombinant CB2 receptor expressed in HEK293 cells after 90 mins. It is filed as cell-based. Summed up: (§3)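 Membranes from HEK-293 cells stably expressing human recombinant CB1 (Bmax 2.5 pmol/mg) or CB2 (Bmax 4.7 pmol/mg). Incubated with [3H]-CP-55,940 (CB1 0.14 nM, Kd 0.18 nM; CB2 0.084 nM, Kd 0.31 nM) and increasing compound concentrations for 90 min at 30 °C. Non-specific binding defined with 10 […] 55212-2. IC50 by non-linear regression, converted to Ki by Cheng-Prusoff. Means of at least n = 3.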
A general note: Loss of bound radioactivity is the signal in a displacement assay; it reports binding, not function.

Data set [8] addresses T3, Cannabinoid receptor 1 (Homo sapiens, UniProt P21554). Nature of the data set: Displacement of [3H]CP-55940 from human recombinant CB1 receptor expressed in HEK293 cells after 90 mins. In kind it is cell-based. Summed up:
as §3

The target of data set [9] is T2, Cannabinoid receptor 2. The data set can be described thus: Displacement of [3H]CP-55940 from human recombinant CB2 receptor expressed in HEK293 cells at 10 uM after 90 mins. In kind it is cell-based.
Data set [10] addresses T3, Cannabinoid receptor 1. The data set can be described thus: Displacement of [3H]CP-55940 from human recombinant CB1 receptor expressed in HEK293 cells at 10 uM after 90 mins. It is filed as cell-based. Summed up: (§4)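 Membranes from HEK-293 cells stably expressing human recombinant CB1 or CB2 were incubated with [³H]-CP-55,940 (0.14 nM for CB1; 0.084 nM for CB2) plus test compound for 90 min at 30 °C. Non-specific binding was defined with WIN 55212-2. Percent displacement of bound radioligand at the maximum tested concentration is reported. At least n = 3 experiments.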

A short description of data set [11]: Induction of amyloid beta (25 to 35) fibril formation at 10 uM incubated up to 6 hrs by UV-Vis spectrophotometry. A digest of the protocol: (§5)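 Aβ25-35, sonicated 1 min, was mixed in 10 mM phosphate buffer (pH 7.2) with compound added in MeOH, on ice. Polymerization was followed by UV-visible spectroscopy at 190–380 nm over 0–6 h. Compound-alone spectra were subtracted, and peptide-alone and curcumin controls were run in parallel. IC50 (0.1–50 range) came from a sigmoidal least-squares fit. At least three independent runs.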

Data set [12] in a line: Inhibition of amyloid beta (25 to 35) fibril formation incubated up to 6 hrs by UV-Vis spectrophotometric analysis. A digest of the protocol:
as §5

Data set [13] can be described thus: Ratio of curcumin IC50 to compound IC50 for amyloid beta (25 to 35).
Data set [14] addresses T1, Acetylcholinesterase. The data set can be described thus: Pseudo-irreversible inhibition of human recombinant AChE using acetylthiocholine iodide as substrate preincubated for 20 mins prior to substrate addition by Ellman's method.
The target of data set [15] is T1, Acetylcholinesterase. The data set can be described thus: Ratio of rivastigmine IC50 to compound IC50 for human recombinant AChE.
Data set [16] deals with T3, Cannabinoid receptor 1. The data set can be described thus: Displacement of [3H]CP-55940 from human recombinant CB1 receptor expressed in HEK293 cells at 25 uM after 90 mins. In kind it is cell-based. A digest of the protocol:
as §4

Data set [17] addresses T2, Cannabinoid receptor 2. Nature of the data set: Displacement of [3H]CP-55940 from human recombinant CB2 receptor expressed in HEK293 cells at 25 uM after 90 mins. In kind it is cell-based. A digest of the protocol:
as §4

T2 sequence (P34972 whole entry): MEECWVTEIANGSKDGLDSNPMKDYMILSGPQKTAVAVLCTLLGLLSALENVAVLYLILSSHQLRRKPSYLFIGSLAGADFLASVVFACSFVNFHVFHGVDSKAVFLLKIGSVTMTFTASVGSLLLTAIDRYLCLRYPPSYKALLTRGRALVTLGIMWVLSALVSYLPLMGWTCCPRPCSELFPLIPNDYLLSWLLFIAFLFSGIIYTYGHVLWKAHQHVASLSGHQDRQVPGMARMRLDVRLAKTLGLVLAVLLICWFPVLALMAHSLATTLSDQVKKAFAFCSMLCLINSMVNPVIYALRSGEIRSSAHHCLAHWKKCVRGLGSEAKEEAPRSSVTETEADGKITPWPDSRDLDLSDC
T3 sequence (P21554 whole entry): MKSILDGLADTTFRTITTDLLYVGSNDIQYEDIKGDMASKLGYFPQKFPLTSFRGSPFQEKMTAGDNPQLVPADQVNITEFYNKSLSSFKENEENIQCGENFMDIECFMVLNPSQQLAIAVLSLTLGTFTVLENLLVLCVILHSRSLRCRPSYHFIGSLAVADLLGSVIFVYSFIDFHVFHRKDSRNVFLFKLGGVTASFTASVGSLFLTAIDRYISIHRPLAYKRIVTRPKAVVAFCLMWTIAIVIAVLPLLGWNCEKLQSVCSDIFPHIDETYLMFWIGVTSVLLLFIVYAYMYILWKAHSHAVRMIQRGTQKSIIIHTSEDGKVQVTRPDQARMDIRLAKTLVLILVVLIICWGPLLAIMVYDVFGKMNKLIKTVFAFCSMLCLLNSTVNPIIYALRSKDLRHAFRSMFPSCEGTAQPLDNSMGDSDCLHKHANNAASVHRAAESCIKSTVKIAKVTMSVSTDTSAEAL
Amyloid-beta precursor protein (Homo sapiens), sequence (P05067 whole entry): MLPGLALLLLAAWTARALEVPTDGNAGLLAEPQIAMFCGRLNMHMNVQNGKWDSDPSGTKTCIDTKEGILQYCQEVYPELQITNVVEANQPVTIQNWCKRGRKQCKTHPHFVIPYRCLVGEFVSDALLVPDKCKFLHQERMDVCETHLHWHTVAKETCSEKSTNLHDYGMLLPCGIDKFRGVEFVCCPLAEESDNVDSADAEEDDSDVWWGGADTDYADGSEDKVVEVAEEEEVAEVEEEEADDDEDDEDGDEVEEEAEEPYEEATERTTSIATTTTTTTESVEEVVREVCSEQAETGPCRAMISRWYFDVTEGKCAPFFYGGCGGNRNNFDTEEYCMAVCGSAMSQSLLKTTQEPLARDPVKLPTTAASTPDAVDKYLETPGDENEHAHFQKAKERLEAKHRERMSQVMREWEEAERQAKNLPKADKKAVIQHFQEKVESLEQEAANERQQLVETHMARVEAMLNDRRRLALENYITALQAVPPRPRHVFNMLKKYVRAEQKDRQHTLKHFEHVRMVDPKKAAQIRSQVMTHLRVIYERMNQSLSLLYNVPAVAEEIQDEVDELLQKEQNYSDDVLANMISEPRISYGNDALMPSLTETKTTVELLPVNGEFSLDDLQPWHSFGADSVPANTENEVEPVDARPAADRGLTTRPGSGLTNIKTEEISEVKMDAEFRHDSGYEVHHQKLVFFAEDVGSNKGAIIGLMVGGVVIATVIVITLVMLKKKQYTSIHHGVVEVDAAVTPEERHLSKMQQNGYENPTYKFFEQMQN
T1 sequence (P22303 whole entry): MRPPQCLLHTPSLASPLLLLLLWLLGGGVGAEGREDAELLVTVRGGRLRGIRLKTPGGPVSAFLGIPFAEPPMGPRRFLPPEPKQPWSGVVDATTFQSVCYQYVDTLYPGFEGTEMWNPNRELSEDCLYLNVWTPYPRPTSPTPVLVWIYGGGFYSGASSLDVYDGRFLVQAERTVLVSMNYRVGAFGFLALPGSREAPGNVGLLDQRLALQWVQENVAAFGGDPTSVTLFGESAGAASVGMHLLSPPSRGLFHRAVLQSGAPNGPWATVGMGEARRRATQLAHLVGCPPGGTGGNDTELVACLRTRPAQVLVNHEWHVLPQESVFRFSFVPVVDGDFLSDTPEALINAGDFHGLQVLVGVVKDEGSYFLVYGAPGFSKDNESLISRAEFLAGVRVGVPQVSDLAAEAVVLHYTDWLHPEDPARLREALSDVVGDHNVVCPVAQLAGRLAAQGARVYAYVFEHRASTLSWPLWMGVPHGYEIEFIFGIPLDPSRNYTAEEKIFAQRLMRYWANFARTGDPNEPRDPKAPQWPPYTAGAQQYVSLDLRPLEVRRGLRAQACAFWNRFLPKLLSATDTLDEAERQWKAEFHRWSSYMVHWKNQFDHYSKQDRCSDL
Cholinesterase, sequence (P06276 whole entry): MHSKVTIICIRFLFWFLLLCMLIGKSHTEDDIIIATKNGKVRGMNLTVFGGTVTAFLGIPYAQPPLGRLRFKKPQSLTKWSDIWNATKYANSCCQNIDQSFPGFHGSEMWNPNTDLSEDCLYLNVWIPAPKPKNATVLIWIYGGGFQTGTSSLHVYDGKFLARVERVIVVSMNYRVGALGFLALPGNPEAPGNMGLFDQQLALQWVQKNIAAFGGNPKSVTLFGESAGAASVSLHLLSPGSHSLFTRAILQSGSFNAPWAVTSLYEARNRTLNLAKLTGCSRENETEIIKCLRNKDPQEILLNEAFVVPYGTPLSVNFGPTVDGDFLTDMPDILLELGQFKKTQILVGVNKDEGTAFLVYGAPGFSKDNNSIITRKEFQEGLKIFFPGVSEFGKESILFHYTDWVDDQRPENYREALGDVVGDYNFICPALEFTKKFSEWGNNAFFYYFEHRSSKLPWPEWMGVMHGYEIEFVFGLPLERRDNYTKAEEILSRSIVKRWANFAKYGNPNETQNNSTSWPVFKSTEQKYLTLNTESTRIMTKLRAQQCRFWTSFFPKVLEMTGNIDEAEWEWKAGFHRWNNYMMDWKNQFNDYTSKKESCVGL

One may read the inhibition as the relative decrease from the control value, in per cent. For orientation: pIC50 means the IC50 on a negative log10 scale, so that one unit is a factor of ten. In the case of `Cc1cccc(C(=O)c2c(-c3cccc(OCCCCCCCN(C)Cc4ccccc4)c3)oc3ccccc23)c1`, in the data set with SH-SY5Y [1], the inhibition at 30 µM came to 46.2%. Also, the inhibition entry (in data set [2]; with SH-SY5Y [5]) was “Active” throughout. The pIC50 on Acetylcholinesterase [3] was 3.99; at Cholinesterase it was 6.40. Further, the inhibition result was “Dose-dependent effect” in the data set on SH-SY5Y [4] and 48% in data set [6]. Also, the result on Cannabinoid receptor 2 [7] and on Cannabinoid receptor 1 [8] was inactive.

As usually defined, the pEC50 is the negative decadic logarithm of the EC50, by convention in mol/L. By pKi is commonly meant the Ki on a negative log10 scale, so that one unit is a factor of ten. Consider `CN(CCCCCCCOc1ccc(-c2oc3ccccc3c2C(=O)c2c3ccccc3cc3ccccc23)cc1)Cc1ccccc1`, for which the results for the Activity (on Cannabinoid receptor 2 [9]; at Cannabinoid receptor 1 [10]; in [11]) were 9.87%, 30.3% and “Toxic”, respectively. The pIC50 was 4.17 on Acetylcholinesterase [3] and 4.09 against Cholinesterase. Also, the pEC50 on Cannabinoid receptor 2 [7] and on Cannabinoid receptor 1 [8] was less than 5.00 in each case. For the same compound, the pKi on Cannabinoid receptor 2 [7] and at Cannabinoid receptor 1 [8] was less than 5.00 throughout.

Consider `CN(CCCCCCCOc1cccc(-c2oc3ccccc3c2C(=O)c2ccccc2)c1)Cc1ccccc1`, for which the inhibition at 30 µM with SH-SY5Y [1] was 48.4%. The inhibition result (in [2]; with SH-SY5Y [5]) was “Active” each time. The pIC50 at Acetylcholinesterase [3] was 6.62; against Cholinesterase, 5.54. Also, the inhibition entry in the data set on SH-SY5Y [4] was “Dose-dependent effect”; in [6], 35%. The outcome on Cannabinoid receptor 2 [7] and at Cannabinoid receptor 1 [8] was inactive.

On to `CN(CCCCCCCOc1cccc(-c2cc3ccccc3o2)c1)Cc1ccccc1`, for which the pIC50 is 5.41 in data set [12] and 5.52 at Cholinesterase. For the same compound, on Acetylcholinesterase [3], the IC50 entry is reported as “Not Active”. Also, in [13], the Ratio IC50 came out at 2.5. In data set [6], the inhibition was 81%.

Consider `CNC(=O)Oc1cccc(CN(C)CCCCCCCOc2ccc(-c3oc4ccccc4c3C(=O)c3ccc(C)cc3)cc2)c1`, for which, at Acetylcholinesterase [14], the inhibition result is “Active”. In addition, the results for the pIC50 on Acetylcholinesterase [3] and against Cholinesterase were 6.47 and 6.06, respectively. Moreover, at Acetylcholinesterase [15], the Ratio IC50 is 1.

`CN(CCCCCCCOc1ccc(-c2oc3ccccc3c2C(=O)c2ccccc2)cc1)Cc1ccccc1`: the inhibition at 30 µM with SH-SY5Y [1] came to 58.2%. Besides, the Activity on Cannabinoid receptor 2 [9] is 47.3%; at Cannabinoid receptor 1 [10] it was 8.72%. Moreover, the inhibition result (in data set [2]; in the data set on SH-SY5Y [5]) was “Active” throughout. Besides, the pIC50 in data set [12] was 4.90. The compound further displayed an inhibition in data set [6] of 47%. Also, the pEC50 is less than 5.00 at Cannabinoid receptor 2 [7] and 6.10 on Cannabinoid receptor 1 [8]. For the same compound, the pKi is less than 5.00 at Cannabinoid receptor 2 [7] and 6.49 on Cannabinoid receptor 1 [8].

As to `CN(CCCCCCCOc1ccc(-c2oc3ccccc3c2C(=O)c2ccc(-c3ccccc3)cc2)cc1)Cc1ccccc1`, the figures for the Activity at Cannabinoid receptor 1 [16] and on Cannabinoid receptor 2 [17] were 80% and 86%, respectively. In addition, the IC50 entry at Acetylcholinesterase [3] is listed as “Not Active”. The pIC50 against Cholinesterase is 4.05. Moreover, the negative logarithm of the EC50 (pEC50) on Cannabinoid receptor 2 [7] was 5.15; at Cannabinoid receptor 1 [8], 5.11. Besides, the values for the pKi on Cannabinoid receptor 2 [7] and on Cannabinoid receptor 1 [8] were 5.75 and 5.51, respectively.
